SIAE inh: inhibitors of human sialic acid acetylesterase SIAE | Q9HAT2 | SIAE FP-Rh probe binding, fluorescence polarization | inhibition, % at 9.66 µM | 0.69% of 370,000 active;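 active means inhibition above a cutoff: mean of compounds within the control limits plus 3 SD of those, cut at about 17% in these data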;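 further: 0% = plate median of compound wells and 100% = probe without SIAE protein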
TDP2 inh: TDP2 (human) inhibition, absorbance primary screen. O95551. recombinant TDP2, T5PNP hydrolysis, p-nitrophenol absorbance 415 nm. inhibition, % at 12.8 µM. 0.34% of 370,000 active. AID 720702;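 active means inhibition above the mean of all tested compounds plus 3 SD, set per campaign, cut at about 25% in these data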;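 further: 0% = DMSO with enzyme and 100% = buffer with substrate but no TDP2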
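Evaluation: % inhibition relative to enzyme-containing and enzyme-free wells. Material: recombinant human TDP2. Benchmarks: enzyme-free and DMSO wells. Timing: enzyme reaction with compound for 2 h at 37 °C. Compound dosing: 12.8 µM only. Measured by: p-Nitrophenol epi absorbance. Reagent: T5PNP substrate at 5 mM, a TopII-DNA adduct mimic. Replication: single well per compound.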
UHRF1 binding: blocks human UHRF1 binding to methylated DNA; Q96T88; UHRF1 binding to methylated oligo, TR-FRET; inhibition, % at 4.4 µM; 0.75% of 370,000 active; in the data active means inhibition above about 21%;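 further: UHRF1 SRA domain binding a hemimethylated CpG hairpin DNA probe; 0% = median of test compound wells and 100% = reference inhibitor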
LEDGF integ inh: blocks HIV-1 LEDGF/p75-dependent DNA integration | TR-FRET IN-LEDGF/p75 DNA integration, Eu/Cy5 | inhibition, % at 3.7 µM | 0.64% of 370,000 active | AID 743269;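 active means inhibition above the screen-wide mean plus 3 SD, cut at about 13% in these data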;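 further: signal is the Cy5 over europium emission ratio at 671 and 618 nm; 0% = plate median of compound wells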
PRMT1 inh: inhibitors of human PRMT1; Q99873; recombinant PRMT1, activity-based probe fluorescence polarization; inhibition, % at 2.79 µM; 1.3% of 370,000 active; AID 652257;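 active means inhibition above about 21% made by adding two undisclosed values, limit read from the data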
MBD2 DNA inh: blocks human MBD2 binding to methylated DNA | Q9UBB5 | TR-FRET, MBD2 binding to methylated oligonucleotide | inhibition, % at 4.4 µM | 0.31% of 370,000 active | AID 686964; in the data active means inhibition above about 13%
Target sequence (Q9UBB5 whole entry, looked up): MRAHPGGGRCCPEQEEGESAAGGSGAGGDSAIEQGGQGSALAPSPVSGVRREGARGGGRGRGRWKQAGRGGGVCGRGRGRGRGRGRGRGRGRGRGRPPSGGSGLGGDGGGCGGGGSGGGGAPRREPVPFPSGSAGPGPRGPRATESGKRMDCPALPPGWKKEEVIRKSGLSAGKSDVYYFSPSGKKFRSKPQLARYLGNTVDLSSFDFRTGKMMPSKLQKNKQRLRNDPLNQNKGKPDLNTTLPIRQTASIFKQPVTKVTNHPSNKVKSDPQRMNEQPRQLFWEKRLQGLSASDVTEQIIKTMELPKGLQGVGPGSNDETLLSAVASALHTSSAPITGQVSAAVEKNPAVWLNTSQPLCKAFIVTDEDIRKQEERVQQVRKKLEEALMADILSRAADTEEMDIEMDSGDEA
IN multimer act: activates HIV-1 integrase multimerization in LEDGF counter-screen; shares compounds with LEDGF integ inh; TR-FRET HIV-1 integrase multimerization, biochemical; activation, % at 7.7 µM; 17% of 2,000 active; AID 1053131; in the data active means activation above about 8.9%
TR-FRET interf: counter-screen for LEDGF/p75 integration inhibitors: TR-FRET optical interference; shares compounds with LEDGF integ inh; TR-FRET optical interference counterscreen, HIV-1 IN multimerization; inhibition, % at 7.7 µM; 2,000 tested, under 10 active; AID 1053135;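 active means inhibition above the mean over all tested compounds plus 3 SD, which no compound reached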;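 further: 0% = integrase with antibodies and DMSO and 100% = antibodies without integrase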
LEDGF integ conf: LEDGF/p75-dependent HIV-1 integration inhibition, confirmation. shares compounds with LEDGF integ inh. inhibition, % at 3.7 µM. TR-FRET LEDGF/p75-dependent HIV-1 integration, biochemical. 36% of 2,000 active. AID 1053136; in the data active means inhibition above about 14%
Active calls of the source: *; . = no result given. Hits are enriched below; roughly 3.3% of the tested compounds scored in any of these assays.

SMILES	SIAE inh	TDP2 inh	UHRF1 binding	LEDGF integ inh	PRMT1 inh	MBD2 DNA inh	IN multimer act	TR-FRET interf	LEDGF integ conf
CC(=O)N1CCc2nc3ccccc3cc21	-4	2	-5	1	-1	1	.	.	.
CC(C)(C)OC(=O)NCc1ccccc1/C=C/S(=O)(=O)NCc1ccc(F)cc1	-6	-4	0	9	-6	-1	.	.	.
C/C(C=Nn1c(-c2ccc(F)cc2)n[nH]c1=S)=C/c1ccco1	1	-5	-2	15*	18	-2	0	1	9
O=C(CSc1oc(-c2ccco2)nc1S(=O)(=O)c1ccccc1)NCC1CCCO1 (stereo not drawn)	2	15	-4	0	10	0	.	.	.
c1ccc2sc(-c3ccncc3)nc2c1	0	-10	-12	2	-5	-3	.	.	.
CCCc1cc(=O)oc2cc(OCC(=O)NCC3CCC(C(=O)O)CC3)ccc12 (stereo not drawn)	8	0	-2	33*	0	-2	-4	14	0
O=c1cc(-c2ccc(O)c(O)c2)oc2c1ccc1ccccc12	-3	-6	-1	51*	14	10	2	-8	68*
CCCNC(=O)c1cc(C2CCCN(S(=O)(=O)c3cccc4cccnc34)C2)on1 (stereo not drawn)	-8	-7	-1	37*	1	1	-4	15	1
C[C@H](O)[C@@H]1CN2CCc3c([nH]c4c(-c5ccccc5)cccc34)[C@@H]2C[C@@H]1N(C)C(=O)c1ccco1	0	-1	-7	-2	9	-1	.	.	.
CN(C)S(=O)(=O)c1cccc(C(=O)N/N=C\c2ccccc2[N+](=O)[O-])c1	2	1	-3	0	4	7	.	.	.
COC(=O)[C@]12C[C@H](CC(=O)N3CCC(c4ccccc4)CC3)C(=O)N(Cc3ccco3)C1=C[C@H](C(C)C)O[C@@H]2C1CC1	1	-6	-3	4	0	2	.	.	.
CCn1ncc(NC(=S)Nc2ccc(OC)c(OC)c2)c1C(N)=O	9	16	-6	14*	22*	-5	1	-4	-4
CCN(CC)c1ccc(/C=N/NC(=O)c2cc3ccccc3[nH]2)cc1	16	3	0	0	0	-3	.	.	.
COC(=O)[C@@]1(Sc2ccc(C)cc2)CC(=O)N(c2ccc(Cl)cc2)[C@@H]1c1ccccc1	-6	-1	0	2	0	-4	.	.	.
O=C(NCSc1ccccc1)c1ccccc1	1	2	20	0	2	3	.	.	.
COC(=O)C1=C(CCc2ccccc2)NC(=O)NC1c1ccc(Cl)cc1 (stereo not drawn)	-3	1	0	18*	2	-2	2	-5	-7
CCOc1nc(Nc2ccccc2)nc(OCC)n1	-4	-19	-3	24*	-3	-6	1	-3	11
COc1ccc(/C=C/c2ccc3c(Br)ccc(O)c3n2)cc1	-2	15	-1	0	-1	1	.	.	.
COc1ccc(-n2c(SCC(=O)Nc3ccc(S(=O)(=O)Nc4nccs4)cc3)nnc2-c2ccco2)cc1	-4	-6	-3	1	-1	-4	.	.	.
CCc1nc(NCc2cccs2)c2nnn(Cc3ccccc3)c2n1	0	3	-2	16*	1	3	0	-1	8
O=C(CN1CCN(S(=O)(=O)c2ccc(Cl)c(Cl)c2)CC1)N1CCCCC1	0	-11	3	17*	5	6	0	0	0
CN1CCN(c2ncnc3c2ncn3[C@H]2CN(Cc3ccc(Cl)cc3)C[C@@H](CO)O2)CC1	-5	-1	0	14*	-2	0	1	-3	-10
CCOc1ccc(N=Cc2ccc([N+](=O)[O-])cc2)c(O)c1	3	-9	-7	20*	22*	-9	11*	-38	-3
CCC[C@H]1[C@@H](NC(=O)C2CCC2)CC[C@@]23CCCN2C(=O)CCC[C@@H]13	1	3	-2	-2	3	6	.	.	.
Fc1ccccc1N1CCN(C2CCCN(Cc3ccccc3C(F)(F)F)C2)CC1 (stereo not drawn)	1	-23	0	16*	-2	-3	0	0	2
SMILES	SIAE inh	TDP2 inh	UHRF1 binding	LEDGF integ inh	PRMT1 inh	MBD2 DNA inh	IN multimer act	TR-FRET interf	LEDGF integ conf
CC(Sc1nnc(-c2ccccc2Br)o1)C(=O)N1CCOCC1 (stereo not drawn)	13	17	-1	23*	4	-7	-2	8	-4
Cc1ccc(CSc2nnc(-c3cc(-c4ccc(F)cc4)n[nH]3)n2N)cc1	0	6	0	-3	5	0	.	.	.
O=C(Nc1ccc2c(c1)oc1ccc(S(=O)(=O)N3CCCC3)cc12)C1CC1	-11	14	-6	24*	-1	2	1	-3	-4
O=C1CSC(c2ccc(Cl)c(Cl)c2)N1c1nccs1 (stereo not drawn)	-3	-9	2	18*	9	-2	-2	11	-4
Cc1cc2nc(-c3ccco3)c(Cc3cccc(Cl)c3)n2c(C)c1Br	2	-14	6	9	20	1	.	.	.
Cc1cccc(C)c1NC(=O)CCCCCC1NC(=O)NC1C (stereo not drawn)	8	9	-1	20*	1	-2	-2	9	10
O=S1(=O)c2c(cccc2N2CC[C@H](O)C2)OCCCN1C1CC1	5	6	1	1	4	3	.	.	.
NNc1ccc([N+](=O)[O-])c2[nH][nH]c(=O)c12	5	5	40*	19*	40*	5	35*	-176	44*
CCCC1CCC2(CC1)CCC2OC(=S)NCc1cccc(OC)c1 (stereo not drawn)	-5	-2	0	-2	5	0	.	.	.
CCC(=O)Nc1nc2ccccc2n1Cc1ccc(Cl)cc1	-5	-4	15	15*	6	-1	0	2	11
CN(C)c1ccc(-c2[nH][nH]c(=O)c2NC(=O)c2ccc3ccccc3n2)cc1	9	90*	17	31*	5	8	6	-23	19*
CCCCCCSc1ccc(-c2nc3ccc(Cl)cn3c2NC2CCCCC2)cc1	-6	5	0	-1	-2	-2	.	.	.
COC(=O)[C@]12CCCCC=C1N(Cc1ccco1)C(=O)[C@H](CC(=O)NCC13CC4CC(CC(C4)C1)C3)C2	-3	-3	1	28*	1	-2	0	1	-7
Cc1cc(=O)c2c(O)c(O)ccc2o1	3	-8	11	14*	23*	0	9.6*	-34	9
Cn1c(NC2=NC3(CCCC3)C3=C(CCCC3=O)N2)nc2ccccc21	5	1	-1	0	2	-4	.	.	.
